# Measured values of several laboratories.
# Compare with care: the assays were run in different laboratories.
# FABP4: Fatty acid-binding protein, adipocyte (FABP4, Homo sapiens, UniProt P15090)
# ACHE: Acetylcholinesterase (ACHE, Homo sapiens, UniProt P22303)
SMILES,target,assay,setting,measurement,result
CC1=C(CO)C(=O)O[C@@H]([C@@H](C)[C@H]2CC[C@H]3[C@@H]4C[C@H]5O[C@]56[C@@H](O)C=CC(=O)[C@]6(C)[C@H]4CC[C@]23C)C1,"Importin subunit beta-1 (KPNB1, Homo sapiens, UniProt Q14974, C158A)","binding, MST",,Kd,90.4 µM
Cc1c(-c2cccnc2)c2ccccc2n1CCCCC(=O)O,FABP4,"ligand displacement, fluorescence",,Kd,3.26 µM
O=c1cc(CSc2ccc(N=Cc3ccc(Br)cc3)cc2)occ1O,ACHE,"enzyme activity, inhibitor",,Ki,0.907 µM
O=C(O)C(F)(F)C(F)(F)C(F)(F)C(F)(F)C(F)(F)C(F)(F)C(F)(F)F,FABP4,"ligand displacement, fluorescence",,Ki,1.82 µM
CCCCOP(=O)(O)C(C)=O,"1-deoxy-D-xylulose-5-phosphate synthase (dxs, Escherichia coli, UniProt P77488)","enzyme activity, inhibitor",,Ki,3 µM
CC(C)c1cc2c(c(O)c1O)[C@@]1(C(=O)O)CCCC(C)(C)[C@@H]1CC2,ACHE,"enzyme activity, inhibitor",,Ki,0.00058 µM
Cn1c(=O)n(CCCCN2CCC3(CC2)OCc2ccccc23)c2ccccc21,"Transporter (Slc6a2, Rattus norvegicus, UniProt Q63380)","ligand displacement, radioligand",cell membranes,Ki,0.232 µM
CC(C)c1cc2c(c(O)c1O)[C@@]13CCCC(C)(C)[C@@H]1[C@H](OC3=O)[C@H]2O,ACHE,"enzyme activity, inhibitor",,Ki,0.00023 µM
O=C(O)C(F)(F)C(F)(F)C(F)(F)C(F)(F)C(F)(F)C(F)(F)C(F)(F)C(F)(F)C(F)(F)F,FABP4,"ligand displacement, fluorescence",,Ki,1.35 µM
